Test results reported in ChEMBL document CHEMBL1123026, “Preparation and antiarthritic and analgesic activity of 4,5-diaryl-2-(substituted thio)-1H-imidazoles and their sulfoxides and sulfones” (1985).

What was measured:
Type in all cases: functional
Mus musculus [1] = assay: Effective dose by mouse phenyl-p-benzoquinone writhing (PQW)assay after peroral administration; activity value ranges from (38.0-118.0); details: po
How it was run: (§1)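 Fasted (17-21 h) female white mice, 5-20 per double-blind test, dosed orally with compound suspended in 1% methylcellulose. 0.20 mL aqueous 0.01% phenyl-p-benzoquinone given i.p. 6 min before a 10-min observation for stretching/writhing. ED50 (dose protecting 50% of mice) calculated by the moving-average method.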

Mus musculus [2] = assay: Effective dose by mouse phenyl-p-benzoquinone writhing (PQW)assay after peroral administration; activity value ranges from (2.7-11.8); details: po; how it was run: as §1
Rattus norvegicus [3] = assay: Effective dose determined against rat adjuvant arthritis after peroral administration; details: po
How it was run: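 Male Lewis rats (130-150 g) given 0.1 mL Mycobacterium butyricum adjuvant (5 mg/mL in mineral oil) s.c. into the right hind paw; arthritis developed for 2 weeks. Groups of 10 matched for severity were dosed orally by gavage in PVA-acacia vehicle (10 mL/kg) for 7 days. Uninjected left paw volume was measured the day after the last dose. Percent decrease was calculated vs arthritic and nonarthritic controls. ED50 was read from a visually fitted semilog dose-response line.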

Mus musculus [4] = assay: Effective dose by mouse phenyl-p-benzoquinone writhing (PQW)assay after peroral administration; activity value ranges from (10.2-45.9); details: po; how it was run: as §1
Mus musculus [5] = assay: Effective dose by mouse phenyl-p-benzoquinone writhing (PQW)assay after peroral administration; 20.6-296.0; details: po
Mus musculus [6] = assay: Effective dose by mouse phenyl-p-benzoquinone writhing (PQW)assay after peroral administration; activity value ranges from (16.2-99); details: po; how it was run: as §1
Mus musculus [7] = assay: Effective dose determined by mouse phenyl-p-benzoquinone writhing (PQW) assay after peroral administration; details: po; how it was run: as §1
Rattus norvegicus [8] = assay: Decrease in paw volume was evaluated at dose 10 mg/kg
How it was run: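 Male Lewis rats (130-150 g) got 0.1 mL adjuvant (heat-killed Mycobacterium butyricum, 5 mg/mL in mineral oil) subplantar in the right hind paw and were left 2 weeks. Groups of 10 matched for severity were dosed orally by gavage (PVA-acacia vehicle, 10 mL/kg) for 7 days. Uninjected left hind paw volume was read the next day. % decrease = (arthritic control − treated)/(arthritic − nonarthritic control) × 100; Student's t-test.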

Mus musculus [9] = assay: Effective dose by mouse phenyl-p-benzoquinone writhing (PQW)assay after peroral administration; 30.9-197.0; details: po
Mus musculus [10] = assay: Effective dose by mouse phenyl-p-benzoquinone writhing (PQW)assay after peroral administration; activity value ranges from (0.028-0.065); details: po
Mus musculus [11] = assay: Effective dose by mouse phenyl-p-benzoquinone writhing (PQW)assay after peroral administration; activity value ranges from (20.2-79.4); details: po; how it was run: as §1
Mus musculus [12] = assay: Effective dose by mouse phenyl-p-benzoquinone writhing (PQW)assay after peroral administration; activity value ranges from (7.5-51.9); details: po; how it was run: as §1
Mus musculus [13] = assay: Effective dose by mouse phenyl-p-benzoquinone writhing (PQW)assay after peroral administration; activity value ranges from (15.7 - 101.9); details: po; how it was run: as §1
Mus musculus [14] = assay: Effective dose by mouse phenyl-p-benzoquinone writhing (PQW)assay after peroral administration; activity value ranges from (9.2 - 43.6); details: po; how it was run: as §1
Mus musculus [15] = assay: Effective dose by mouse phenyl-p-benzoquinone writhing (PQW)assay after peroral administration; activity value ranges from (0.23-1.22); details: po
Mus musculus [16] = assay: Effective dose by mouse phenyl-p-benzoquinone writhing (PQW)assay after peroral administration; activity value ranges from (2.3-15.7); details: po; how it was run: as §1
Mus musculus [17] = assay: Effective dose by mouse phenyl-p-benzoquinone writhing (PQW)assay after peroral administration; 26.7-130; details: po
Mus musculus [18] = assay: Effective dose by mouse phenyl-p-benzoquinone writhing (PQW)assay after peroral administration; activity value ranges from (6.0 - 18.0); details: po; how it was run: as §1
Mus musculus [19] = assay: Effective dose by mouse phenyl-p-benzoquinone writhing (PQW)assay after peroral administration; activity value ranges from (0.05-0.27); details: po
Mus musculus [20] = assay: Effective dose by mouse phenyl-p-benzoquinone writhing (PQW)assay after peroral administration; 6.5-42.8; details: po
Mus musculus [21] = assay: Effective dose by mouse phenyl-p-benzoquinone writhing (PQW)assay after peroral administration; 16.6-69.5; details: po
Mus musculus [22] = assay: Effective dose by mouse phenyl-p-benzoquinone writhing (PQW)assay after peroral administration; 4.5-25.9; details: po
Mus musculus [23] = assay: Effective dose by mouse phenyl-p-benzoquinone writhing (PQW)assay after peroral administration; activity value ranges from (2.8-10.9); details: po; how it was run: as §1
Mus musculus [24] = assay: Effective dose by mouse phenyl-p-benzoquinone writhing (PQW)assay after peroral administration; activity value ranges from (0.48-1.53); details: po

With `COc1cccc(-c2nc(S(=O)(=O)C(F)(F)C(F)F)[nH]c2-c2cccc(OC)c2)c1` the ED50 (Mus musculus [1]) was 67 mg/kg.

In the case of `O=S(=O)(c1nc(-c2ccccc2)c(-c2ccccc2)[nH]1)C(F)(F)CF`, the ED50 (Mus musculus [2]) is reported as 5.6 mg/kg and the ED50 (Rattus norvegicus [3]) is reported as 0.14 mg/kg.

`O=[N+]([O-])c1ccc(-c2[nH]c(S(=O)(=O)C(F)(F)C(F)F)nc2-c2ccc(F)cc2)cc1` showed an ED50 (Mus musculus [4]) of 21.6 mg/kg and an ED50 (Rattus norvegicus [3]) of 0.37 mg/kg.

`FC(F)Sc1nc(-c2ccc(Cl)cc2)c(-c2ccc(Cl)cc2)[nH]1` was tested, and the ED50 (Mus musculus [5]) was 78 mg/kg.

For `CCC[S+]([O-])c1nc(-c2ccc(OC)cc2)c(-c2ccc(OC)cc2)[nH]1` (stereo unspecified), the ED50 (Mus musculus [6]) was 40 mg/kg and the ED50 (Rattus norvegicus [3]) was 15 mg/kg.

Compound `CCOc1ccc(-c2[nH]c(SC(F)(F)C(F)F)nc2-c2ccccc2)cc1` has an ED50 (Mus musculus [7]) of over 130 mg/kg and a Decrease (Rattus norvegicus [8]) of 32%.

`COc1ccc(-c2[nH]c(SC(F)(F)F)nc2-c2ccc(F)cc2)cc1` gave an ED50 (Mus musculus [9]) of 78 mg/kg.

`COc1ccc(-c2nc(S(=O)(=O)C(F)(F)F)[nH]c2-c2ccc(OC)cc2)cc1` was tested, and the ED50 (Mus musculus [10]) was 0.043 mg/kg.

`COc1ccccc1-c1nc(S(=O)(=O)C(F)(F)C(F)F)[nH]c1-c1ccccc1OC` gave an ED50 (Mus musculus [11]) of 40 mg/kg and an ED50 (Rattus norvegicus [3]) of over 9 mg/kg.

Compound `O=S(=O)(c1nc(-c2cccc(Cl)c2)c(-c2ccccc2)[nH]1)C(F)(F)C(F)F` has an ED50 (Mus musculus [12]) of 19.8 mg/kg and an ED50 (Rattus norvegicus [3]) of 0.04 mg/kg.

`CCCS(=O)(=O)c1nc(-c2ccc(OC)cc2)c(-c2ccc(OC)cc2)[nH]1` was tested, and the ED50 (Mus musculus [13]) was 40 mg/kg and the ED50 (Rattus norvegicus [3]) was 9.5 mg/kg.

`O=S(=O)(CC(F)(F)F)c1nc(-c2ccc(F)cc2)c(-c2ccc(F)cc2)[nH]1` was tested, and the ED50 (Mus musculus [14]) was 20 mg/kg.

`COc1ccc(-c2nc(S(=O)(=O)C(F)(F)CF)[nH]c2-c2ccc(OC)cc2)cc1` was tested, and the ED50 (Mus musculus [15]) was 0.53 mg/kg.

`O=S(=O)(c1nc(-c2ccccc2)c(-c2ccccc2)[nH]1)C(F)F` was tested, and the ED50 (Mus musculus [16]) was 6 mg/kg.

For `COc1ccc(-c2nc(SC(F)(F)C(F)Br)[nH]c2-c2ccc(OC)cc2)cc1` (stereo unspecified), the ED50 (Mus musculus [17]) was 59 mg/kg and the ED50 (Rattus norvegicus [3]) was 10 mg/kg.

`O=S(=O)(CC(F)(F)F)c1nc(-c2ccccc2)c(-c2ccccc2)[nH]1` showed an ED50 (Mus musculus [18]) of 10.4 mg/kg and an ED50 (Rattus norvegicus [3]) of 15 mg/kg.

With `COc1ccc(-c2[nH]c(S(=O)(=O)C(F)(F)F)nc2-c2ccc(F)cc2)cc1` the ED50 (Mus musculus [19]) was 0.12 mg/kg.

In the case of `COc1ccc(-c2nc(S(=O)(=O)C(F)(F)C(F)I)[nH]c2-c2ccc(OC)cc2)cc1` (stereo unspecified), the ED50 (Mus musculus [20]) is reported as 16.7 mg/kg and the ED50 (Rattus norvegicus [3]) is reported as 5 mg/kg.

Work on `CN(C)c1ccc(-c2[nH]c(SC(F)(F)C(F)F)nc2-c2ccccc2)cc1` yielded an ED50 (Mus musculus [21]) of 34 mg/kg and an ED50 (Rattus norvegicus [3]) of 3 mg/kg.

Compound `COc1ccc(-c2nc(S(=O)(=O)C(F)(F)C(Br)Br)[nH]c2-c2ccc(OC)cc2)cc1` has an ED50 (Mus musculus [22]) of 10.8 mg/kg and an ED50 (Rattus norvegicus [3]) of over 9 mg/kg.

For `Cc1ccc(-c2[nH]c(S(=O)(=O)C(F)(F)C(F)F)nc2-c2ccccc2)cc1`, the ED50 (Mus musculus [23]) was 5.5 mg/kg and the ED50 (Rattus norvegicus [3]) was 0.8 mg/kg.

In the case of `O=S(=O)(c1nc(-c2ccc(F)cc2)c(-c2ccccc2)[nH]1)C(F)(F)C(F)F`, the ED50 (Mus musculus [24]) is reported as 0.86 mg/kg and the ED50 (Rattus norvegicus [3]) is reported as 0.03 mg/kg.
